# Published values gathered from unrelated publications.
# Lines come from different studies, so protocols differ.
# Target: Serine/threonine-protein kinase 38-like (STK38L, Homo sapiens, UniProt Q9Y2H1)
SMILES,effect on,mode,technique,cells,tested at,endpoint,value
Cn1c2c(c3ccc(Cl)c(Cl)c31)C(C#N)C1(CCNCC1)NC2=O (racemic),thermal stability,,DSF,,10 µM,ΔTm,-0.2 °C
NS(=O)(=O)c1cc(NC(=O)Cc2ccccc2)ccc1Oc1cccc(Cl)c1,cell-free assay,,competition with immobilised ligand,,1 µM,remaining binding,100%
CN1CC(Oc2cnc(C#N)cc2-c2ccn3nc(NC(=O)C4CC4)cc3c2)C1,enzyme activity,inhibitor,,,1 µM,inhibition,27%
Cc1c(C(=O)O)cc(-c2ccc(C3CCNCC3)cc2)c2ccc(-c3ccc(C(F)(F)F)cc3)cc12,binding,,competition with immobilised ligand,,1 µM,remaining binding,100%
Cn1c2c(Cl)c(Cl)ccc2c2cc(N)[nH]c(=O)c21,thermal stability,,DSF,,10 µM,ΔTm,0.3 °C
Nc1ncnc2occ(-c3ccc(NC(=O)Nc4cc(C(F)(F)F)ccc4F)cc3)c12,cell-free assay,,,,20 µM,remaining signal,17%
Cn1c2c(c3ccc(Cl)c(Cl)c31)C(C#N)C1(CCN(C(=O)OC(C)(C)C)CC1)NC2=O (racemic),thermal stability,,DSF,,10 µM,ΔTm,-0.1 °C
CNc1cc(Oc2cc(C(=O)Nc3cc(N4CCN(C)CC4)cc(C(F)(F)F)c3)ccc2C)ncn1,target engagement in cells,inhibitor,chemoproteomics,Huh-7,1 µM,inhibition,-35.6%
Cn1c2c(Cl)c(Cl)ccc2c2cc[nH]c(=O)c21,thermal stability,,DSF,,10 µM,ΔTm,0 °C
CS(=O)(=O)N1CCCC(NC(=O)[C@H](CCC2CCCCC2)NC(=O)c2ccc(CNc3ncnc4c3nnn4-c3ccccc3)cc2)C1 (some centres unmarked),binding,,competition with immobilised ligand,,1 µM,remaining binding,24%
O=C(Nc1cnn(-c2csc(C(=O)NC3COC3)c2)c1)Nc1c(F)cccc1Cl,enzyme activity,inhibitor,,,5 µM,remaining activity,94.8%
CN1CCC2(CC1)NC(=O)c1c(c3ccc(Cl)c(Cl)c3n1C)C2C#N (racemic),thermal stability,,DSF,,10 µM,ΔTm,0 °C
CCN1CCN(Cc2ccc(NC(=O)c3ccc(C)c(Oc4ccnc5[nH]ccc45)c3)cc2C(F)(F)F)CC1,target engagement in cells,inhibitor,chemoproteomics,Huh-7,10 µM,inhibition,-12.7%
N#CC1c2c([nH]c3c(Cl)c(Cl)ccc23)C(=O)NC12CCCCC2 (racemic),thermal stability,,DSF,,10 µM,ΔTm,0.2 °C
O=c1nc(-c2ccccn2)sc2ccccc12,binding,,competition with immobilised ligand,,1 µM,remaining binding,66%
COc1cc(-c2cc(-c3ccc(N4CCNCC4)cc3)cnc2C)cc(OC)c1OC,enzyme activity,inhibitor,,,0.1 µM,inhibition,0%
CN(C)c1ncnc(-c2ccc3nc(Nc4cc(CN5CCN(C(=O)CC(F)(F)F)CC5)ccn4)[nH]c3c2)c1Cl,cell-free assay,,competition with immobilised ligand,,1 µM,remaining binding,74%
O=C(Nc1cnn(-c2csc(C(=O)NC3COC3)c2)c1)Nc1ccccc1Cl,enzyme activity,inhibitor,,,5 µM,remaining activity,103%
CS(=O)(=O)c1cc(C2(NC(=O)c3cncc4c3cnn4-c3ccc(F)cc3)CC2)ccn1,cell-free assay,,competition with immobilised ligand,,1 µM,remaining binding,34%
CN(C)c1ncc(F)c(-c2cnn3ncccc23)n1,binding,,,,1 µM,remaining binding,100%
